Bioassay records: PubChem BioAssay, Johns Hopkins Ion Channel Center
TRPC4 agonist: TRPC4 (mouse) channel activation | Q9QUQ5 | HEK293 TRPC4beta/mu-opioid, Fluo4 calcium fluorescence; stronger effect = higher value | B-score at 10 µM | 310,000 compounds, 0.49% hits | AID 2237;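 active = B-score above 5 SD of library B-scores, and initial fluorescence ratio not above library mean plus 5 SD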;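 also: positive B-score marks a calcium rise read as TRPC4 activation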
Target sequence (Q9QUQ5 whole entry, looked up): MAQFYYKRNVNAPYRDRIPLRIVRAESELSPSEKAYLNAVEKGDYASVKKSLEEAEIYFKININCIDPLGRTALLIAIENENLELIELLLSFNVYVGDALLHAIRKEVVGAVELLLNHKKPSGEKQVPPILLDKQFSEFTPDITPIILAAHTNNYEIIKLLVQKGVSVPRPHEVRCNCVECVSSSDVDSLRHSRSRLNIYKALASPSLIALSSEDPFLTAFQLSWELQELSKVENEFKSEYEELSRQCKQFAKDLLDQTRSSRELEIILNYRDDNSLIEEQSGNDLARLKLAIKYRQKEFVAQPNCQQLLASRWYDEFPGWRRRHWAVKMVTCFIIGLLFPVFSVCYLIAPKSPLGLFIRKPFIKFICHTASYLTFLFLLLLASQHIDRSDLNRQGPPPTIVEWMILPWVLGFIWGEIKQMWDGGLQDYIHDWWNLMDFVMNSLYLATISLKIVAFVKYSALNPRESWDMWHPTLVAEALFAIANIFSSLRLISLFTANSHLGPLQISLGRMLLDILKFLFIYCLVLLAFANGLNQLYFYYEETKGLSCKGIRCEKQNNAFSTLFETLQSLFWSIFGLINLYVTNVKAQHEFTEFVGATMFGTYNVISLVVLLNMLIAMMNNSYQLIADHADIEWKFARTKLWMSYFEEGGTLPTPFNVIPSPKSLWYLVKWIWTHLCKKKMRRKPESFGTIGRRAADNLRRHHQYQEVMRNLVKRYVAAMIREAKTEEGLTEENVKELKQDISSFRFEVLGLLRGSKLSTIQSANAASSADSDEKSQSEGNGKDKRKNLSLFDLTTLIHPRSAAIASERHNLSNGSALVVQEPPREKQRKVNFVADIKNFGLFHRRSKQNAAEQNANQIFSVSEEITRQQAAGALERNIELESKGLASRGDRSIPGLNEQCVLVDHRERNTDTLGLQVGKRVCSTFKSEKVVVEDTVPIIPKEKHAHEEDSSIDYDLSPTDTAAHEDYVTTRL
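Material: TRPC4beta and mu-opioid receptor HEK293 stable cells | Incubation: 45 min room-temperature Fluo4 loading, 110 s read | Detection: Kinetic Fluo4 calcium fluorescence | Measure: Integrated baseline-normalised fluorescence ratio, converted to per-well B score | Benchmarks: Low control buffer alone, high control maximal DAMGO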
TRPC6 inh: blocks the mouse TRPC6 cation channel | 310,000 compounds, 1.1% hits | AID 2553 | B-score at 10 µM | HEK293-TRPC6, membrane potential dye, ACh-evoked depolarization; stronger effect = lower value | Q61143;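 active = B-score under library mean minus 3 SD, initial fluorescence not abnormally high, positive integrated signal ratio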;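 also: B-score derived from integrated fluorescence ratio over the kinetic read; more negative B-score means stronger inhibition of depolarization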
TRPC6 act: activates the mouse TRPC6 cation channel | HEK293-TRPC6 membrane potential dye fluorescence; stronger effect = higher value | B-score at 10 µM | 310,000 compounds, 0.13% hits | AID 2550;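 active = B-score of the integrated fluorescence ratio above library mean plus 3 SD, and starting fluorescence ratio within library mean plus 5 SD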;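 also: higher score means more depolarization so channel activation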
TRPC4 potent: allosteric potentiators of mouse TRPC4 channel; Q9QUQ5; HEK293 TRPC4beta/mu-opioid, DAMGO EC20, Fluo-4 Ca2+ flux; stronger effect = higher value; B-score at 10 µM; 310,000 compounds, 0.42% hits; AID 2227;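 active = B-score of calcium response area above 5 SD of library B-scores, with initial fluorescence ratio within 5 SD of library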;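 also: B-score of integrated fluorescence ratio over time as area under calcium response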
TRPC4 block: blocks the mouse TRPC4 cation channel. HEK293 TRPC4beta/mu-opioid, DAMGO-evoked Fluo4 calcium flux; stronger effect = lower value. B-score at 10 µM. 300,000 compounds, 0.39% hits;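 active = B-score over 3 SD under the library average, no early fluorescence shift, positive overall ratio signal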
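Assay system: Stable TRPC4beta/mu-opioid receptor HEK293 cells | Reagent: DAMGO in two steps, submaximal then maximal | Compound dosing: Single concentration per test compound | Signal: Fluo4 Ca2+ flux fluorescence | Evaluation: Per-well B score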
Active calls of the source: *; i = inactive; nt = no result given. Shown are actives, neighbours in structure and some others; about 2.3% of the full set was active somewhere.

SMILES	TRPC4 agonist	TRPC6 inh	TRPC6 act	TRPC4 potent	TRPC4 block
Cc1ccc2c(c1)N(CC(=O)NC1CCCCC1C)C(=O)CO2 (stereo unspecified)	i	i	i	i	i
Clc1ccccc1OCCCn1ccnc1	i	i	i	i	i
CCOC(=O)C1(Cc2ccccc2)CCN(Cc2ccc(C)s2)CC1	i	i	i	i	-8*
O=C(O)C1Cc2[nH]cnc2C(c2ccccc2O)N1 (stereo unspecified)	i	i	i	i	i
Cc1ccccc1C1=NC(C(F)(F)F)(C(F)(F)F)c2c(n(C)c(=O)n(C)c2=O)N1	i	i	i	i	i
NS(=O)(=O)c1ccc(N2N=C(c3ccccc3)CC2c2ccccc2)cc1 (stereo unspecified)	i	i	i	11*	i
Cc1cc(OCC(=O)NNC(=S)NC(=O)c2ccc(Br)o2)ccc1Cl	i	i	i	16*	i
c1ccc(C[C@H]2CNCCN2CC2CCCCC2)cc1	i	i	i	i	i
COc1ccc(C(CNC(=O)c2oc3c(Cl)cccc3c2C)N2CCCC2)cc1 (stereo unspecified)	i	i	i	i	i
CCOC(=O)CN(C(=O)CSc1nnc2c(n1)[nH]c1ccc(OC)cc12)c1ccc(F)cc1	i	i	i	i	i
S=C(NCCc1ccccc1)Nc1ccc(Br)cn1	i	i	i	11*	i
COc1ccc(CNCc2cccc(C)c2)cc1	i	i	i	i	i
Cc1ccc(-c2nc3ncccn3c2NC2CCCC2)o1	i	i	i	i	i
CC(=O)Nc1ccc(C(=O)CSc2cc(C)c3cccc(C)c3n2)cc1	i	i	i	i	i
O=C(C[n+]1cccc(CNC(=O)c2ccc(OC(F)F)cc2)c1)Nc1ccc(SC(F)F)cc1	i	i	i	i	-7*
NC(=O)c1nsc(C(=O)N(Cc2ccccc2Cl)C(C(=O)NCC2CCCO2)c2ccc(O)cc2)c1N (stereo unspecified)	i	i	i	i	-8*
CN1CCC(CNC(=O)Nc2ccccc2)(c2ccccc2)CC1	172*	i	i	i	i
O=C(O)CC(Sc1n[nH]c(=S)s1)C(=O)O (stereo unspecified)	i	i	i	i	i
CCN1CCN(c2ccc(S(=O)(=O)N3CCOCC3)cc2NC(=O)c2ccc(Cl)s2)CC1	i	i	i	i	i
NC(=O)N/N=C1\c2ccccc2-c2c(C(N)=O)cccc21	i	i	i	i	-5*
CC(=O)CSc1nnc(-c2ccco2)n1-c1ccccc1	i	i	i	i	i
CN1CCN(CCCNC(=O)CN2C(=O)COc3ccccc32)CC1	i	i	i	i	-6*
CC1CC(C)CN(S(=O)(=O)c2ccc(C(=O)OCC(=O)NCCN3C(=O)CSC3=O)cc2)C1 (stereo unspecified)	i	i	i	i	i
Cc1ccc(-c2c[n+](Cc3ccc(Cl)c(Cl)c3)c3n2CCC3)cc1	i	i	i	i	-8*
CCCCNCCOc1ccccc1-c1ccccc1	i	i	i	i	-6*
SMILES	TRPC4 agonist	TRPC6 inh	TRPC6 act	TRPC4 potent	TRPC4 block
CCN1CCN(c2ccc(NC(=O)c3ccc(Br)o3)cc2)CC1	i	i	i	i	i
CN(C)CCCOc1cccc(Cl)c1	64*	i	i	32*	i
OC(CN1CCCC1)Cn1ccc2ccccc21 (stereo unspecified)	i	i	i	i	i
Cc1ccc(S(=O)(=O)N2CCN(C(=O)c3cccs3)CC2)c(C)c1	i	i	i	11*	i
CCOC(=O)c1c(C)n(C)c2ccc(OCC(O)CNCCc3ccccc3)cc12 (stereo unspecified)	i	i	i	21*	i
O=C(CCC(=O)OCC(=O)c1ccc(C(F)(F)F)cc1)OCC(=O)c1ccc(C(F)(F)F)cc1	i	i	i	i	i
CC(C)C(=O)Nc1ccc(C(=O)Nc2nnc(C(C)(C)C)s2)cc1	i	i	i	i	-6*
CC1CC(C)CN(CCCNS(=O)(=O)c2ccc3c(c2)oc(=O)n3C)C1 (stereo unspecified)	49*	i	i	i	i
COc1cc2nc(CN3CCOCC3)n(CC(=O)NCC(F)(F)F)c(=O)c2cc1OC	i	i	i	i	i
O=C(O)c1ccc(N/N=C/c2ccc(-c3cccc(Cl)c3)o2)cc1	i	i	i	i	-6*
N=c1c(C(=O)NCCc2ccccc2)cc2c(=O)n3ccccc3nc2n1CC1CCCO1 (stereo unspecified)	i	-5.1*	i	i	i
CC(NC(=O)c1cc2cc(F)ccc2[nH]1)c1ccccc1 (stereo unspecified)	i	i	i	i	i
Cc1ccc2cc(C)c3nnc(SCc4ccc(C(=O)O)cc4)n3c2c1C	i	i	i	i	i
CN(C)CCN(C(=O)c1cccc2ccccc12)c1nc2cc3c(cc2s1)OCO3	73*	i	i	i	i
CCCCCCc1c(O)nc(SCCN(C)C)[nH]c1=O	65*	i	i	i	i
Cc1cccn2c(=O)c3cc(C#N)c(=NC(=O)c4ccccc4)n(Cc4ccco4)c3nc12	i	i	i	i	i
O=C(CCNC(=O)c1ccco1)Nc1ccc(OC(F)F)cc1	i	i	i	i	i
COCCNC(=O)C(c1ccccc1)N(Cc1cccs1)C(=O)Cn1nnc2ccccc21 (stereo unspecified)	i	i	i	i	i
Clc1ccccc1C1CC(c2ccccc2)=Nc2ccccc2N1 (stereo unspecified)	i	i	i	10*	i
CCn1c(NCc2ccco2)nc2ccccc21	i	i	i	54*	i
CCn1ccnc1CNC(=O)c1ccc2oc(CCCc3ccccc3)nc2c1	i	i	i	i	-6*
Cc1cc(C)cc(NC(=O)c2c(C)nc3ccccn23)c1	i	i	i	i	i
CCOCCN1CCN(c2c(C)c(C)nc3cc(-c4cc(OC)cc(OC)c4)nn23)CC1	i	i	i	i	i
